This is an account of results in ChEMBL document CHEMBL1125156, “Inhibitors of human leukocyte proteinase-3” (J Med Chem, 1990).

Active and inactive are the calls of the source. The rule behind the calls is not given here.

For orientation: inhibition means how much of the control response was suppressed. Read a low inhibition as a weak effect.

The target in assay [1] is T1, Neutrophil elastase (Homo sapiens) (UniProt P08246).
T1 sequence (whole entry): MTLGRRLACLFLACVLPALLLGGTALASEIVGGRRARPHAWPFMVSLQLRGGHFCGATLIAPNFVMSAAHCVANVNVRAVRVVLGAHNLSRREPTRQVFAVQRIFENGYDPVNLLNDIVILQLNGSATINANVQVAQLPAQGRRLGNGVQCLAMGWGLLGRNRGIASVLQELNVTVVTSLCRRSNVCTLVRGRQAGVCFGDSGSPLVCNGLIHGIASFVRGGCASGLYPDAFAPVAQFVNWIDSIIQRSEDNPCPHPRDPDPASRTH
Put plainly: Evaluated for the inhibition of Human leukocyte elastase.

In assay [2] the target is T2, Myeloblastin (Homo sapiens) (UniProt P24158).
T2 sequence (whole entry): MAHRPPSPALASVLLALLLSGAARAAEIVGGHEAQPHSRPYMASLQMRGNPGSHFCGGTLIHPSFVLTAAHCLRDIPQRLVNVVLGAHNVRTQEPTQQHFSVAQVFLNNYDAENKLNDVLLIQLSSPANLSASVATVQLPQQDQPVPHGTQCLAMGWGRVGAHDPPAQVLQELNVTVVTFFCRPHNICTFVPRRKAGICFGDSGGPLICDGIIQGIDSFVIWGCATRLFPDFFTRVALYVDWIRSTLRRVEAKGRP
Put plainly: Evaluated for the inhibition of Human leukocyte Proteinase 3 (PR-3); Inactive. The procedure, abridged:
(§1)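 PR-3 purified from polymorphonuclear leukocyte granules. Inhibitor in DMSO was incubated with enzyme in 0.1 M phosphate, pH 6.5, in a constant-temperature bath. Aliquots taken over time went into BOC-Ala-p-nitrophenol (20 mM acetonitrile stock) in phosphate buffer. After 30 s, A347.5 was read for 1 min. kobs came from ln(vt/v0) versus time and is reported as kobs/[I] (M-1 s-1).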

Assay [3] addresses T2, Myeloblastin (Homo sapiens). Put plainly: Evaluated for the inhibition of Human leukocyte Proteinase 3 (PR-3) following a 10-min incubation with a 50-fold excess of inhibitor. The following applies: concentration not given here.
The target is the same in assay [4]. Put plainly: Evaluated for the inhibition of Human leukocyte Proteinase 3 (PR-3). The procedure, abridged: as §1

For the molecule `CS(=O)(=O)ON1C(=O)CC(Cc2ccccc2)C1=O` (stereo not drawn), the K obs / 1 in assay [1] stood at 1100 M⁻¹ s⁻¹. In addition, the “K obs / 1” value in assay [2] was “inactive”.

Consider `CS(=O)(=O)ON1C(=O)CCC1=O`, for which the “K obs / 1” value in assay [2] is “inactive”.

In assay [3], `O=C1CCC(=O)N1OS(=O)(=O)/C=C/c1ccccc1` had an inhibition below 35%.

For `CC1CC(=O)N(OS(=O)(=O)/C=C/c2ccccc2)C1=O` (stereo not drawn), the K obs / 1 in assay [4] stood at 4500 M⁻¹ s⁻¹.

Consider `CC1CC(=O)N(OS(C)(=O)=O)C1=O` (stereo not drawn), for which the K obs / 1 in assay [4] was determined as 2300 M⁻¹ s⁻¹.

For the molecule `CCCCC1CC(=O)N(OS(=O)(=O)/C=C/c2ccccc2)C1=O` (stereo not drawn), the K obs / 1 in assay [4] was 3800 M⁻¹ s⁻¹.

`CC(C)CC1CC(=O)N(OS(=O)(=O)/C=C/c2ccccc2)C1=O` (stereo not drawn) gave a K obs / 1 in assay [4] of 10400 M⁻¹ s⁻¹.

With `CCCC1CC(=O)N(OS(C)(=O)=O)C1=O` (stereo not drawn), the K obs / 1 in assay [1] and in assay [4] was 8600 M⁻¹ s⁻¹ each time.

As for `O=C1CC(Cc2ccccc2)C(=O)N1OS(=O)(=O)/C=C/c1ccccc1` (stereo not drawn), the inhibition in assay [3] is below 35%.

`CC(C)CC1CC(=O)N(OS(C)(=O)=O)C1=O` (stereo not drawn) displayed a K obs / 1 in assay [4] of 1200 M⁻¹ s⁻¹.

In assay [4], `CCC1CC(=O)N(OS(C)(=O)=O)C1=O` (stereo not drawn) returned a K obs / 1 of 13400 M⁻¹ s⁻¹.

Consider `CC(C)C1CC(=O)N(OS(=O)(=O)/C=C/c2ccccc2)C1=O` (stereo not drawn), for which the K obs / 1 was found to be 100000 M⁻¹ s⁻¹ in assay [1] and 8100 M⁻¹ s⁻¹ in assay [4].

In assay [4], `CC(C)C1CC(=O)N(OS(C)(=O)=O)C1=O` (stereo not drawn) gave a K obs / 1 of 2200 M⁻¹ s⁻¹.

For `CCCCC1CC(=O)N(OS(C)(=O)=O)C1=O` (stereo not drawn), the K obs / 1 in assay [1] was 4100 M⁻¹ s⁻¹; in assay [4], 800 M⁻¹ s⁻¹.
